In ChEMBL document CHEMBL1124167, “Syntheses and gastric acid antisecretory properties of the H2-receptor antagonist. N-[3-[3-(1-piperidinylmethyl)phenoxy]propyl]thieno[3,4-d]isot hiazol-3-amine 1,1-dioxide and related derivatives” (J Med Chem, 1988) one finds ED50, Total acid output and Activity data, which are given here for 13 compounds.

Active and inactive are the calls of the source. The rule behind the calls is not given here.

The first experiment is filed under the species Canis familiaris. Kind of experiment: Efficacy against histamine stimulation was determined in dog. In kind it is functional. The following applies: Canis lupus familiaris. In outline: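 Gastric pouch dogs fasted 18 h with water, baseline from two 15-min samples. Drug in 0.9% saline given by oral gavage 30 min before histamine diphosphate (64 μg/kg base, sc). Samples collected at 15-min intervals and acid titrated to pH 7.0 with 0.1 N NaOH. Total acid output summed over 1 h, percent inhibition vs the same dog's saline run, runs ≥3 days apart.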
`CN/C(=C\[N+](=O)[O-])NCCSCc1ccc(CN(C)C)o1` [RANITIDINE] returned an ED50 of 0.93 mg/kg. The compound `O=S1(=O)N=C(NCCCOc2cccc(CN3CCCCC3)c2)c2cscc21` displayed an ED50 of 0.35 mg/kg. This ED50 is about 2.7-fold lower than that of the compound before.

Another experiment relates to Rattus norvegicus. Nature of the experiment: In vivo inhibitory activity against basal acid secretion in pylorus-ligated rat was determined at a dose of 4 mg/kg. In kind it is functional.
Conditions: not given
Summed up:
(§1)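 Male SD/CD rats (190–260 g), fasted 24 h with water, groups of 10. Pylorus ligated under methohexital (40 mg/kg). Drug in 0.25% aqueous methylcellulose given intraduodenally (1 mL/kg) right after ligation. Killed 4 h later. Gastric juice volume × acid concentration (titration to pH 7.0 with 0.1 N NaOH) gives total acid output, expressed as percent inhibition vs vehicle controls.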
For `N=C(N)Nc1nc(CSCCNC2=NS(=O)(=O)c3cscc32)cs1`, the Total acid output is 83%.

In the case of `CCCN(CCC)Cc1cccc(OCCCNC2=NS(=O)(=O)c3cscc32)c1.Cl`, the Total acid output came out at 16%.

The compound `O=Cc1cccc(OCCCNC2=NS(=O)(=O)c3cscc32)c1` yielded a Total acid output of 89%.

The compound `O=S1(=O)N=C(NCCCOc2cccc(CN3CC=CCC3)c2)c2cscc21` returned a Total acid output of 18%.

`Cl.O=S1(=O)N=C(NCCCOc2cccc(CN3CCCC3)c2)c2cscc21` had a Total acid output of 19%.

The next experiment deals with Rattus norvegicus. Nature of the experiment: In vivo inhibitory activity against basal acid secretion in pylorus-ligated rat was determined at a dose of 8 mg/kg.
Conditions: not given
In kind it is functional. Summed up:
as §1
As to `O=C(c1cccc(OCCCNC2=NS(=O)(=O)c3cscc32)c1)N1CCCCC1`, the Total acid output is given as 94%. The same measure, in the same setting: for `Cc1[nH]cnc1CSCCNC1=NS(=O)(=O)c2cscc21` the value was 87%; for `O=S1(=O)N=C(NCCCOc2cccc(CN3CCCCC3)c2)c2sccc21`, 12%. On the same count and under the same terms, for `NS(=O)(=O)c1cscc1C(=O)NCCCOc1cccc(C=O)c1` the value was 94%; for `Cl.NS(=O)(=O)c1cscc1C(=O)NCCCOc1cccc(CN2CCCCC2)c1.O`, 36%.

Consider `O=S1(=O)N=C(NCCCOc2ccc(CN3CCCCC3)cc2)c2cscc21`, for which the Total acid output was 21%. `O=S1(=O)N=C(NCCCOc2cccc(CN3CCCCC3)c2)c2cscc21` displayed a Total acid output of 16%.

In a further experiment the test system is Rattus norvegicus. Nature of the experiment: In vivo inhibitory activity against basal acid secretion in pylorus-ligated rat was determined at a dose of 4 mg/kg; Inactive.
Conditions: not given
In the case of `O=Cc1cccc(OCCCNC2=NS(=O)(=O)c3cscc32)c1`, the outcome was inactive.
